Most compounds without a hit are left out; they make up all but 2.5% or so of the library.
NadD inh – inhibitors of S. aureus NadD, primary screen, biochemical, colorimetric, uHTS. Nicotinate-nucleotide adenylyltransferase NadD (Staphylococcus aureus N315). purified NadD enzyme, colorimetric absorbance read-out. inhibition, % at 20 µM. actives 0.78% (n = 360,000). AID 602399, 2012; in the data active = inhibition above about 26%
NR2E3 ag-1 – inhibitors of NR2E3-RetCOR corepressor binding, primary screen, NR2E3 agonist project, biochemical, TR-FRET, GST-NR2E3, biotin-RetCOR | Photoreceptor-specific nuclear receptor (Homo sapiens), Q9Y5X4 | 1536-well | inhibition of corepressor binding, % at 4.78 µM | actives 0.12% (n = 320,000) | AID 2300, 2010;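 active = percent inhibition above the cutoff of mean plus 3 SD of all tested compounds, set per screening campaign, cut at about 20% in these data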;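 note: 0% = DMSO wells and 100% = biotin wells as full block of FRET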
Target sequence (Q9Y5X4 whole entry, looked up): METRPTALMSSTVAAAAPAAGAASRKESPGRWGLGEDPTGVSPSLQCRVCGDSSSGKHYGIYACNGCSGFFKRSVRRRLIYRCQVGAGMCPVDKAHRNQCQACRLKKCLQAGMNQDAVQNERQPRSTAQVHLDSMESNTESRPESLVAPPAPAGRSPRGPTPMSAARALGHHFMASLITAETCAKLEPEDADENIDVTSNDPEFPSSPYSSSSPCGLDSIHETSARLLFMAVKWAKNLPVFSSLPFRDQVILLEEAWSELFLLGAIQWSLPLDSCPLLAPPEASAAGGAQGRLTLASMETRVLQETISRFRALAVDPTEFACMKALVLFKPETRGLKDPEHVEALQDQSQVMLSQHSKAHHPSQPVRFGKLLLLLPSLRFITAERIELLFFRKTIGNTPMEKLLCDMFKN
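Material: NR2E3–RetCOR corepressor complex | Quantity: 1.35 nM GST-tagged NR2E3 final | Schedule: 5 h at 4 °C | Replication: Singlicate compound wells | Reagent: RetCOR corepressor, biotinylated, 7 nM | Controls: Biotin wells as high control, 0.6% DMSO wells as low control | Signal: TR-FRET, Eu(K)-anti-GST donor, streptavidin-D2 acceptor, ex 340, em 617/671 nm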
GalR3 antag – GalR3 antagonists in HEK293 cells, primary screen, cell-based, fluorescence readout; Galanin receptor type 3 (Homo sapiens), O60755; HEK293 GalR3-CNG cAMP membrane potential fluorescence; galR3 body fused to GalR1 C-terminus; inhibition, % at 3 µM; actives 0.44% (n = 360,000);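 active = inhibition above the screen-wide average plus 3 SD, cut at about 13% in these data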;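 note: forskolin and galanin both at EC90 stimulate the cells; cAMP rise reported by CNG channel membrane potential dye signal; 0% = forskolin plus galanin with DMSO and 100% = forskolin alone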
bovine MsrA act – bovine MsrA enzyme activators, primary screen, biochemical, absorbance, HTS; Methionine sulfoxide reductase A (Bos taurus); purified bovine MsrA, absorbance read-out; activation, % at 10.6 µM; actives 0.3% (n = 360,000); AID 602163, 2012; in the data active = activation above about 7.5%;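 note: 0% = vehicle and 100% = reference activator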
MsrA inhibitor – bovine MsrA enzyme inhibitors, primary screen, biochemical, absorbance, HTS | purified bovine MsrA, absorbance read-out | inhibition, % at 15.5 µM | actives 0.75% (n = 360,000) | AID 651718, 2012;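 note: 0% = vehicle wells with enzyme and 100% = reference inhibitor wells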
NR2E3 ag-2 – NR2E3 agonists in two-hybrid cells, primary screen, cell-based, luminescence, CHO-S, Gal4-NCOR/VP16-NR2E3; actives 0.35% (n = 360,000); inhibition of corepressor binding, % at 3.98 µM; Photoreceptor-specific nuclear receptor (Homo sapiens), Q9Y5X4; luciferase;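 active = inhibition above the mean of all tested compounds plus 3 SD, cut at about 70% in these data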;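 note: 0% = DMSO with NR2E3 transfected cells and 100% = cells lacking NR2E3 construct; higher means lower luciferase signal from less NR2E3 corepressor binding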
MsrA inh confirm – bovine MsrA inhibitors, retest, confirmation, biochemical, absorbance, HTS. shares compounds with MsrA inhibitor. purified bovine MsrA, absorbance read-out. inhibition, % at 15.5 µM. actives 41% (n = 2,300);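 note: coupled to thioredoxin reductase with NADPH and selenocystamine and DMSO as substrate; 0% = vehicle only and 100% = full effect of reference inhibitor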
Starred values were filed as active, the others as inactive; x = not tested or not shown. Cut-off read from the data, not from the text of the source, unless noted: active = inhibition above about 4.5%; inactive = the rest.

SMILES	NadD inh	NR2E3 ag-1	GalR3 antag	bovine MsrA act	MsrA inhibitor	NR2E3 ag-2	MsrA inh confirm
Cc1cccc(C(=O)Nc2ccc(C(=O)N/N=C/c3ccc(C)o3)cc2)c1	-3	1	-4	-12	6.4*	5	4
Cc1ccc2cc(/C=N/NC(=O)CN3CCOCC3)c(Cl)nc2c1	1	2	-4	-3	5.0*	-16	3
CC(=O)OC1COC(n2ccc3cc([N+](=O)[O-])ccc32)C(OC(C)=O)C1OC(C)=O (stereo not given)	-5	-2	0	-4	6.0*	-4	3
O=C(CSc1nc2c(cnn2-c2ccc(F)cc2)c(=O)[nH]1)Nc1nccs1	1	-4	x	-2	1	3	x
CN(C)c1ccc(/C=N/NC(=O)c2cc(=O)[nH]c3ccccc23)cc1	-2	-4	-5	-2	7.1*	-6	5
Cc1ccc(C)c(OCC(=O)N/N=C\c2cccn2C)c1	1	-6	-7	-14	5.1*	-21	1
O=c1[nH]nc(N/N=C/c2ccccc2OC(F)F)c(=O)[nH]1	-9	3	8	-4	5.0*	-4	3
Cc1ccc(S(=O)(=O)NCC2CCCO2)cc1 (stereo not given)	4	-2	-2	-2	0	13	x
O=C(c1cccs1)N1CCCC1	10	-2	-2	-5	0	-10	x
O=C(NC1CCCC1)C1c2ccccc2OCC(=O)N1CCc1c[nH]c2ccccc12 (stereo not given)	1	x	1	-1	-1	5	x
O=C(N/N=C/C=C/c1ccccc1)c1ccccn1	2	1	-5	-8	3	-72	x
O=C(N/N=C/C=C/c1ccccc1)c1cccnc1	1	-1	-4	-3	5.3*	-26	4.9*
O=C(NCCc1ccccc1)c1ccc(=O)oc1	-1	6	-1	-15	8.2*	-28	8.0*
Cc1c(C(=O)NCCSCc2ccccc2Cl)cccc1[N+](=O)[O-]	-7	5	-6	1	1	-13	x
O=C(O)[C@H](Cc1ccccc1)Nc1ccc([N+](=O)[O-])cn1	-7	1	-11	-3	4.8*	-18	3
Cc1cc(C(=O)CSc2nnc(-c3ccccc3)n2-c2ccccc2)c(C)n1-c1ncn[nH]1	11	-1	-3	-13	1	13	x
CC1CC(C)CN(C(=O)c2ccc(S(=O)(=O)N3CCCCC3)cc2)C1 (stereo not given)	3	3	4	-3	-1	5	x
Cc1nc(N)sc1C(=O)N/N=C/c1ccccc1[N+](=O)[O-]	2	1	-3	-18	3	-36	x
CCOC(=O)c1cnc2cc(C)ccn2c1=O	-3	3	4	-7	3	-13	x
O=C1NC(=O)/C(=C\c2ccc(OCc3cccc(C(=O)O)c3)c(Cl)c2)N1	-2	1	-5	-4	5.3*	-237	4
CC(C)(C)OC(=O)N/N=C\C=C\c1ccc2c(c1)OCO2	-4	-4	-8	-4	5.1*	-99	4
Cc1cc(C)c2c(n1)sc1c(O)cc(=O)[nH]c12	0	-10	-3	-13	0	2	x
CCOC(=S)SCC(=O)Nc1ncc(C)s1	-10	0	-2	-6	1	-44	x
CCN1CCN(Cc2ccc(NC(=O)c3ccc(C)c(NC(=O)c4cccc(-c5cn[nH]c(=O)c5)c4)c3)cc2C(F)(F)F)CC1	11	-1	x	-2	x	-38	x
Oc1ccc(/C=N/NC(=S)Nc2cccnc2)cc1	-5	4	-5	-2	7.9*	-130	6.2*
SMILES	NadD inh	NR2E3 ag-1	GalR3 antag	bovine MsrA act	MsrA inhibitor	NR2E3 ag-2	MsrA inh confirm
CSc1ccc(/C=C/C(=O)OCC(=O)NC2CC2)cc1	-5	4	-3	-4	5.0*	-12	3
Cc1ccc2cc(CN(CCCN(C)C)C(=S)NCc3ccccc3)c(=O)[nH]c2c1C	-10	-1	2	-9	1	20	x
O=C(O)c1ccc(NC2=C(n3nnc4ccccc43)C(=O)c3ccccc3C2=O)cc1	-1	-5	-4	-1	58*	4	53*
COc1ccc2nc(C)cc(N/N=C/c3ccc(F)cc3)c2c1	4	-4	-7	-7	42*	4	54*
CC(=O)Oc1ccc2c(=O)c(/C=N/c3cc(=O)[nH]c(=S)[nH]3)coc2c1	1	1	-5	-1	5.5*	-18	4
O=[N+]([O-])c1ccc2[nH]c(O)c(N=NC3CS(=O)(=O)CC3O)c2c1 (stereo not given)	2	-1	-7	-5	5.2*	-28	5.0*
CCOC(=O)c1ccc(NC(=O)c2nc[nH]c2C(=O)N2CCN(C(=O)OC(C)(C)C)CC2)cc1	x	x	1	x	0	x	x
COc1ccc(/C=C(/C#N)C(=O)Nc2ccc(C)cc2C)cc1C(=O)O	1	2	-2	-3	7.0*	-25	6.1*
COc1ccc(-c2cccc3c2C2CC3CCN2C(=O)OCc2ccccc2)cc1 (stereo not given)	3	x	-8	-2	6.4*	-20	2
Cc1cccc[n+]1CCCCCCCCCC[n+]1ccccc1C	-1	0	-6	-3	1	3	x
Oc1ccc(C=NN=Cc2ccco2)c(O)c1	-3	x	3	-6	4.9*	-77	5.4*
O=C1CC(/C=C/c2ccccn2)=Nc2ccccc2N1	1	0	-7	-3	2	-32	x
CCSc1nc(C2CC2)cc(-c2ccco2)c1C#N	20	2	-2	-5	0	-16	x
Cc1ccccc1-n1c(SCc2cccc(F)c2)nc2[nH]ncc2c1=O	-4	-2	-5	-2	7.2*	8	8.0*
Clc1cccc(Cl)c1CSc1nnc(/C=C/c2ccccc2)o1	2	1	2	-6	3	-77	x
CC(C)(C)c1cc(-c2ccco2)c(C#N)c(SCC#N)n1	-4	-2	-1	0	9.2*	-50	5.2*
Cc1ccc(-c2cc(C(F)F)nc(N3CCOCC3)n2)cc1	-3	-1	-6	-3	11*	-15	9.7*

Bioassay records as filed in PubChem.
